Results: ChEMBL document CHEMBL4393700, “Novel resveratrol-based flavonol derivatives: Synthesis and anti-inflammatory activity in vitro and in vivo” (Eur J Med Chem, 2019)
pIC50: −log10 of the molar value. Calls of active or inactive are those of the source. No cut-off for these calls is given here.

How the values were obtained:
RAW264.7 [1] = assay: Cytotoxicity against LPS-stimulated mouse RAW264.7 cells at 20 uM pretreated for 1 hr followed by LPS stimulation and measured after 24 hrs by MTT assay; details: raw264.7, 24 h
RAW264.7 [2] = assay: Antiinflammatory activity in mouse RAW264.7 cells assessed as inhibition of LPS-induced NO production at 10 uM pretreated for 1 hr followed by LPS stimulation and measured after 24 hrs by Griess reagent based assay; assay type: functional, cell-based
Outline: (§1)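 RAW264.7 in DMEM/10% FBS with penicillin-streptomycin, 37 °C, 5% CO2; seeded 6×10^4 cells/well, grown 24 h, pretreated 1 h with test agent (10 µM screen; 10, 5, 2.5, 1.25, 0.625 µM for concentration series), then LPS 0.5 µg/mL for 24 h. Supernatant nitrite measured with Griess reagent.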

Mus musculus [3] = assay: Antiinflammatory activity in C57/BL6 mouse ALI model assessed as reduction in LPS-induced pulmonary edema by measuring lung wet/dry weight ratio at 10 to 20 mg/kg, ip pretreated for 30 mins followed by LPS challenge and measured after 48 hrs; assay type: functional, organism-based
Outline: (§2)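 Male C57BL/6 mice, 18~22 g, acclimatized one week; 40 randomly split into control, LPS, and two LPS groups pretreated i.p. (10 or 20 mg/kg) 30 min before LPS (methods: 20 mg/kg tail vein; legend: 5 mg/kg intratracheal). Saline i.p. to controls. Sacrificed 48 h after LPS; read-outs lung MPO, body weight, upper right lobe wet/dry ratio (dried at 60 °C until constant), H&E on paraformaldehyde-fixed paraffin sections.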

RAW264.7 [4] = assay: Antiinflammatory activity in mouse RAW264.7 cells assessed as reduction in LPS-induced NO production pretreated for 1 hr followed by LPS stimulation and measured after 24 hrs by Griess reagent based assay; assay type: functional, cell-based
Outline: as §1

RAW264.7 [5] = assay: Antiinflammatory activity in mouse RAW264.7 cells assessed as reduction in LPS-induced IL-6 production pretreated for 1 hr followed by LPS stimulation and measured after 24 hrs by ELISA; assay type: functional, cell-based
Outline: (§3)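 RAW264.7 seeded 6×10^4 cells/well, cultured 24 h; 1 h pretreatment at 10, 5, 2.5, 1.25 or 0.625 µM, then LPS 0.5 µg/mL for 24 h. IL-6 and TNF-α in conditioned medium quantified by ELISA.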

RAW264.7 [6] = assay: Antiinflammatory activity in mouse RAW264.7 cells assessed as reduction in LPS-induced TNF alpha production pretreated for 1 hr followed by LPS stimulation and measured after 24 hrs by ELISA; assay type: functional, cell-based
Outline: as §3

RAW264.7 [7] = assay: Antiinflammatory activity in mouse RAW264.7 cells assessed as reduction in LPS-induced iNOS protein expression pretreated for 1 hr followed by LPS stimulation and measured after 24 hrs by Western blot analysis; assay type: functional, cell-based
Outline: (§4)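 Western blot in RAW264.7: 1 h pretreatment at 0.5–2 µM, LPS 0.5 µg/mL for 24 h; lysis in RIPA with PMSF and phosphatase inhibitors on ice 30 min, 12% SDS-PAGE, PVDF, primary antibodies overnight at 4 °C, HRP secondary 1:5000 1 h at room temperature; iNOS and COX-2 against β-actin; three separate experiments.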

RAW264.7 [8] = assay: Antiinflammatory activity in mouse RAW264.7 cells assessed as reduction in LPS-induced COX2 protein expression pretreated for 1 hr followed by LPS stimulation and measured after 24 hrs by Western blot analysis; assay type: functional, cell-based
Outline: as §4

RAW264.7 [9] = assay: Antiinflammatory activity in mouse RAW264.7 cells assessed as reduction in LPS-induced TLR4 protein expression pretreated for 1 hr followed by LPS stimulation and measured after 30 mins by Western blot analysis; assay type: functional, cell-based
RAW264.7 [10] = assay: Inhibition of LPS-induced JNK phosphorylation in mouse RAW264.7 cells pretreated for 1 hr followed by LPS stimulation by Western blot analysis; assay type: cell-based
Outline: (§5)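 RAW264.7 seeded 3×10^5 cells/well, 24 h; pretreated 1 h at 0.5, 1 or 2 µM, then LPS 0.5 µg/mL for 30 min. RIPA lysates (PMSF, phosphatase inhibitors) on 12% SDS-PAGE, PVDF; primary antibodies overnight 4 °C, HRP secondary 1:5000. Probed phospho/total ERK, JNK, p38, p-IκB, IκB, p-p65, p65, β-actin; three independent experiments.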

RAW264.7 [11] = assay: Effect on total ERK expression level in LPS-induced mouse RAW264.7 cells pretreated for 1 hr followed by LPS stimulation and measured after 30 mins by Western blot analysis; assay type: ADME, cell-based; details: raw264.7, 0.5 h
Outline: as §5

RAW264.7 [12] = assay: Effect on total p38 expression level in LPS-induced mouse RAW264.7 cells pretreated for 1 hr followed by LPS stimulation and measured after 30 mins by Western blot analysis; assay type: ADME, cell-based; details: raw264.7, 0.5 h
Outline: as §5

RAW264.7 [13] = assay: Effect on total JNK protein expression level in LPS-induced mouse RAW264.7 cells pretreated for 1 hr followed by LPS stimulation and measured after 30 mins by Western blot analysis; assay type: ADME, cell-based; details: raw264.7, 0.5 h
Outline: as §5

RAW264.7 [14] = assay: Inhibition of LPS-stimulated NFkappaB activation in mouse RAW264.7 cells assessed as reduction in IkappaB phosphorylation at 0.5 to 2 uM pretreated for 1 hr followed by LPS stimulation and measured after 30 mins by Western blot analysis; assay type: cell-based
Outline: as §5

RAW264.7 [15] = assay: Inhibition of LPS-stimulated NFkappaB activation in mouse RAW264.7 cells assessed as reduction in LPS-induced IkappaB degradation at 0.5 to 2 uM pretreated for 1 hr followed by LPS stimulation and measured after 30 mins by Western blot analysis; assay type: cell-based
Outline: as §5

Mus musculus [16] = assay: Antiinflammatory activity in C57/BL6 mouse ALI model assessed as reduction in LPS-induced MPO level in lungs tissue at 10 to 20 mg/kg, ip pretreated for 30 mins followed by LPS challenge and measured after 48 hrs; assay type: functional, organism-based
Outline: as §2

Mus musculus [17] = assay: Effect on LPS-induced body weight loss in C57/BL6 mouse at 10 to 20 mg/kg, ip pretreated for 30 mins followed by LPS challenge; assay type: functional, organism-based
Outline: as §2

Mus musculus [18] = assay: Protection against LPS-induced acute lung injury in C57/BL6 mouse assessed as survival rate at 10 to 20 mg/kg, ip pretreated for 30 mins followed by LPS challenge and measured at 24 hrs (reference value: 60%); assay type: functional
Mus musculus [19] = assay: Protection against LPS-induced acute lung injury in C57/BL6 mouse assessed as survival rate at 20 mg/kg, ip pretreated for 30 mins followed by LPS challenge and measured after 48 hrs (reference value: 10%); assay type: functional
Mus musculus [20] = assay: Antiinflammatory activity in C57/BL6 mouse ALI model assessed as reduction in LPS-induced pro-inflammatory alterations at 10 to 20 mg/kg, ip pretreated for 30 mins followed by LPS challenge and measured after 48 hrs by H and E staining based histopathological analysis; assay type: functional, organism-based
Outline: as §2

Mus musculus [21] = assay: Antiinflammatory activity in C57/BL6 mouse ALI model assessed as reduction in LPS-induced alveolar hemorrhage at 10 to 20 mg/kg, ip pretreated for 30 mins followed by LPS challenge and measured after 48 hrs by H and E staining based histopathological analysis; assay type: functional, organism-based
Outline: as §2

Mus musculus [22] = assay: Antiinflammatory activity in C57/BL6 mouse ALI model assessed as reduction in LPS-induced lung edema at 10 to 20 mg/kg, ip pretreated for 30 mins followed by LPS challenge and measured after 48 hrs by H and E staining based histopathological analysis; assay type: functional, organism-based
Outline: as §2

Mus musculus [23] = assay: Antiinflammatory activity in C57/BL6 mouse ALI model assessed as reduction in LPS-induced inflammatory cell infiltration at 10 to 20 mg/kg, ip pretreated for 30 mins followed by LPS challenge and measured after 48 hrs by H and E staining based histopathological analysis; assay type: functional, organism-based
Outline: as §2

Mus musculus [24] = assay: Antiinflammatory activity in C57/BL6 mouse ALI model assessed as reduction in LPS-induced destruction of alveolar structure at 10 to 20 mg/kg, ip pretreated for 30 mins followed by LPS challenge and measured after 48 hrs by H and E staining based histopathological analysis; assay type: functional, organism-based
Outline: as §2

[25] = Toxicity in C57/BL6 mouse ALI model assessed as induction of destruction of alveolar structure at 20 mg/kg, ip measured after 48 hrs by H and E staining based histopathological analysis; assay type: organism-based; details: in vivo
Outline: (§6)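 Mice given 20 mg/kg i.p. without LPS, compared with controls; lung sections stained with hematoxylin and eosin for edema, hemorrhage, inflammatory cell infiltration and alveolar structure.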

[26] = Toxicity in C57/BL6 mouse ALI model assessed as induction of inflammatory cell infiltration at 20 mg/kg, ip measured after 48 hrs by H and E staining based histopathological analysis; assay type: organism-based; details: in vivo
Outline: as §6

[27] = Toxicity in C57/BL6 mouse ALI model assessed as mortality at 20 mg/kg, ip; assay type: organism-based; details: in vivo
Outline: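 Mice were given the compound at 20 mg/kg ip as solutions, with no LPS challenge. They were observed against an untreated control group, and lung sections were then stained with H&E to look for inflammation, hemorrhage, edema and alveolar damage.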

[28] = Toxicity in C57/BL6 mouse ALI model assessed as induction of pro-inflammatory alterations at 20 mg/kg, ip measured after 48 hrs by H and E staining based histopathological analysis; assay type: organism-based; details: in vivo
Outline: as §6

[29] = Toxicity in C57/BL6 mouse ALI model assessed as induction of alveolar hemorrhage at 20 mg/kg, ip measured after 48 hrs by H and E staining based histopathological analysis; assay type: organism-based; details: in vivo
Outline: as §6

[30] = Toxicity in C57/BL6 mouse ALI model assessed as induction of lung edema at 20 mg/kg, ip measured after 48 hrs by H and E staining based histopathological analysis; assay type: organism-based; details: in vivo
Outline: as §6

RAW264.7 [31] = assay: Inhibition of LPS-stimulated NFkappaB activation in mouse RAW264.7 cells assessed as reduction in p65 phosphorylation at 0.5 to 2 uM pretreated for 1 hr followed by LPS stimulation and measured after 30 mins by Western blot analysis; assay type: cell-based
Outline: as §5

In the case of COc1ccc(/C=C/c2cc(OC)cc(OC)c2-c2oc3cc(C)ccc3c(=O)c2O)cc1, the Activity (RAW264.7 [1]) was “Non-Toxic”.
For CCOc1ccc(/C=C/c2cc(OC)cc(OC)c2-c2oc3ccc(OC)cc3c(=O)c2O)cc1, the Activity (RAW264.7 [1]) was “Non-Toxic”.
For COc1ccc(/C=C/c2cc(OC)cc(OC)c2-c2cc(=O)c3cc(OC)ccc3o2)cc1, the inhibition (RAW264.7 [2]) was “Active”.
For COc1ccc(/C=C/c2cc(OC)cc(OC)c2-c2oc3ccc(Br)cc3c(=O)c2O)cc1, the inhibition (RAW264.7 [2]) was “Active”.
For CCOc1ccc(/C=C/c2cc(OC)cc(OC)c2-c2oc3ccccc3c(=O)c2O)cc1, the inhibition (RAW264.7 [2]) was “Active”.
In the case of COc1ccc(/C=C/c2cc(OC)cc(OC)c2-c2oc3ccc(F)cc3c(=O)c2O)cc1, the Activity (Mus musculus [3]) was “Active”, the inhibition (RAW264.7 [2]) was “Active” and the Activity (RAW264.7 [4]) was “Dose-dependent effect”. For the same compound, the pIC50 (RAW264.7 [4]) was 5.87, the Activity (RAW264.7 [5]) was “Dose-dependent effect” and the pIC50 (RAW264.7 [5]) was 5.95. For the same compound, the Activity (RAW264.7 [6]) was “Dose-dependent effect”, the pIC50 (RAW264.7 [6]) was 5.72 and the Activity (RAW264.7 [7]) was “Dose-dependent effect”. For the same compound, the Activity (RAW264.7 [8]) was “Dose-dependent effect”, the Activity (RAW264.7 [9]) was “Dose-dependent effect” and the inhibition (RAW264.7 [10]) was “inactive”. For the same compound, the Activity (RAW264.7 [11]) was “Non-Toxic”, the Activity (RAW264.7 [12]) was “Non-Toxic” and the Activity (RAW264.7 [13]) was “Non-Toxic”. The inhibition (RAW264.7 [14]) was “Active”, the inhibition (RAW264.7 [15]) was “Active” and the Activity (Mus musculus [16]) was “Active”. For the same compound, the Activity (Mus musculus [17]) was “inactive”, the Activity (Mus musculus [18]) was 90% and the Activity (Mus musculus [19]) was 50%. The Activity (Mus musculus [20]) was “Active”, the Activity (Mus musculus [21]) was “Active” and the Activity (Mus musculus [22]) was “Active”. The Activity (Mus musculus [23]) was “Active”, the Activity (Mus musculus [24]) was “Active” and the Activity [25] was “Non-Toxic”. For the same compound, the Activity [26] was “Non-Toxic”, the Activity [27] was “Non-Toxic” and the Activity [28] was “Non-Toxic”. For the same compound, the Activity [29] was “Non-Toxic”, the Activity [30] was “Non-Toxic” and the inhibition (RAW264.7 [31]) was “Active”.
With COc1cc(/C=C/c2ccc(OCc3ccccc3)cc2)c(-c2cc(=O)c3cc(Br)ccc3o2)c(OC)c1 the Activity (RAW264.7 [1]) was “Non-Toxic”.
For Cc1ccc(-c2cc(C(F)(F)F)nn2-c2ccc(S(N)(=O)=O)cc2)cc1, the inhibition (RAW264.7 [2]) was “Active”.
